The text below walks through data of ChEMBL document CHEMBL4017500 (J Med Chem, 2017).

Experiment [1] concerns Bacteria. The experiment can be described thus: Binding affinity to bacterial CoCoNDM-1 expressed in Escherichia coli BL21(DE3) assessed as CoCoNDM-1-compound ternary complex formation at 3 to 5 equiv by 1H NMR spectroscopic method. Put shortly: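 Apo-NDM-1 concentrated to ~1 mM and loaded with 2 equiv CoCl2. Samples in 50 mM HEPES, 150 mM NaCl, 10% D2O, pH 6.8. Compounds from 50–100 mM DMSO stocks titrated in ~5 μL aliquots. 1H spectra recorded at 292 K, 300.16 MHz.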

For experiment [2], the system named is Bacteria. Briefly: Binding affinity to bacterial NDM-1 expressed in Escherichia coli BL21(DE3) assessed as Zn2+ stripping up to 128 uM after 30 mins by equilibrium dialysis method. In short, it runs like this: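 NDM-1 (8 μM final) in 50 mM HEPES pH 7.5 mixed with compound at 0–128 μM for 30 min. Then dialyzed 4 h against metal-free 50 mM HEPES pH 7.5. Residual Zn(II) measured by ICP-AES at 213.856 nm.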
In general terms: In equilibrium dialysis only unbound substance equilibrates across the membrane.

For experiment [3], the system named is Bacteria. The experiment can be described thus: Binding affinity to bacterial NDM-1 expressed in Escherichia coli BL21(DE3) assessed as increase in intrinsic tryptophan fluorescence up to 32 uM after 30 mins by luminescence spectrometric method relative to control. In short, it runs like this:
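NDM-1 at 2 μM final in 50 mM HEPES pH 7.5 mixed with compound at 4–32 μM, incubated 30 min. Emission scanned 300–400 nm with excitation at 280 nm. Relative tryptophan fluorescence read at 348 nm, with buffer set to 0% and inhibitor-free NDM-1 to 100%. Control run with 2 μM L-tryptophan in place of enzyme.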

Experiment [4] can be described thus: Fluorescence quenching activity assessed as reduction in tryptophan fluorescence up to 32 uM after 30 mins by luminescence spectrometric method. Put shortly: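 NDM-1 (2 μM final) in 50 mM HEPES pH 7.5 with compound at 4–32 μM for 30 min. Excitation 280 nm, emission scanned 300–400 nm, intensity taken at 348 nm. Scaled with buffer as 0% and inhibitor-free enzyme as 100%. Free L-tryptophan (2 μM) run as control.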

Experiment [5] concerns Bacteria. Briefly: Binding affinity to bacterial CoCoNDM-1 expressed in Escherichia coli BL21(DE3) assessed as CoCoNDM-1-compound ternary complex formation at 1 to 2 equiv after 30 mins by UV-Visible spectroscopic method. In short, it runs like this: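 Apo-NDM-1 at 300 μM in 50 mM HEPES, 150 mM NaCl, pH 6.8, loaded with 2 molar equiv CoCl2. […] Absorbance read 300–700 nm at 25 °C as difference spectra against buffer blank, normalized at 700 nm.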

Experiment [6] concerns Bacteria. Briefly: Binding affinity to bacterial CoCoNDM-1 expressed in Escherichia coli BL21(DE3) assessed as CoCoNDM-1-compound ternary complex formation at 1 equiv by 1H […] spectroscopic method.

Calls of active or inactive are those of the source. The calls are words filed in the database; no cut-off is given here.

As for `C[C@H](CS)C(=O)N1CCC[C@H]1C(=O)O`, the result in the experiment on Bacteria [1], in the experiment on Bacteria [5] and in the experiment with Bacteria [6] was Active. The result (with Bacteria [2]; in experiment [4]) was inactive. Further, in the experiment on Bacteria [3], the Activity came to 10%.
